Test results: article PMC7009771 (EFSA Journal, 2018)
Converted amounts (≈) assume the structure as drawn. “Also recorded” adds a separate entry of the source. Read-outs that look alike come from different tables or passages of the source.

Columns and labels:
[1] = carcinogenic potential; ref EC SCCS, 2012, EFSA ANS Panel, 2017; cited from earlier work
[2] = Nitrosation rate constant; conditions: pH 3.4; estimated from kDMA by correction for the pKa difference
[3] = system: bone marrow of Hsd:ICR (CD-1) mice; conditions: cited from earlier work; for maximum tolerated dose (MTD): range-finder, oral gavage, ref BioReliance, 2014
bone marrow of CD-1 mice = conditions: ref WIL Research (2013a), cited from earlier work
[4] = 24 h at 100°C, ref Senomyx, 2015, cited from earlier work
[5] = system: Keratinocyte ARE-Reporter Cell Line KeratinoSens; conditions: in vitro; ref IIVS, 2013; cited from earlier work
CD [Crl:CD(SD)] rats [6] = conditions: 90 days, gavage, rats males and females; ref Charles River (2014); cited from earlier work
CD [Crl:CD(SD)] rats [7] = assay: 90-day oral toxicity study in rats; type: in vivo
Summary of the method: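 Candidate substance given by oral gavage to CD rats of both sexes for 13 weeks at up to 100 mg/kg bw per day, with doses chosen from a 28-day dietary range-finder. Margin of safety derived from the 90-day NOAEL against APET exposure estimates: chronic 3.8 (adult) or 9.5 (child) µg/kg bw per day, and acute 0.076 mg/kg bw for a 3-year-old child.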

[8] = ref Senomyx, 2015, cited from earlier work
CYP2C19 [9] = conditions: 10 μM (~ […]), pooled human liver microsomes; ref Absorption Systems, 2013a; cited from earlier work
[10] = system: human peripheral blood lymphocytes (HPBL); conditions: ref Nucro-Technics (2013b), cited from earlier work; for relative cell growth (RCG) (test vs. solvent control) / relative mitotic index (RMI) (test vs. solvent control): 3-h exposure without S9-mix
Balb/c 3T3 cells = conditions: based on 3T3 NRU test; ref CeeTox, 2013; cited from earlier work
CD [Crl:CD(SD)] rats [11] = conditions: 28 days, gavage, rats males and females; ref Charles River (2013); cited from earlier work
hERG ion channel = conditions: 10 μM; ref AVIVA, 2012; cited from earlier work
[12] = system: 67 receptor binding assays for G-protein coupled receptors (GPCRs), ion channels, nuclear receptors and transporters; conditions: significant = ≥ 50% inhibition or stimulation; 67 assays; ref Ricerca, 2012; cited from earlier work
humans = conditions: 112 subjects completed, ref Harrison Research Laboratories, 2014a,b; cited from earlier work
[13] = in vitro; ref CiToxLab, 2014; cited from earlier work
CYP2C19 [14] = conditions: human liver microsomes; ref Absorption Systems, 2013b; cited from earlier work
[15] = heated for 24 h at 110°C; ref Senomyx, 2015; cited from earlier work
[16] = system: human peripheral blood lymphocytes (HPBL); conditions: ref BioReliance (2013b), cited from earlier work; for Chromosome aberration result (structural aberrations): 4 + 16 h in the absence of S9-mix
[17] = system: S. Typhimurium strains TA98, TA100, TA1535 and TA1537 and E. coli strain WP2 uvrA; conditions: up to 5,000 μg/plate, ref BioReliance (2013a), cited from earlier work; for Bacterial reverse mutation result: plate incorporation, with and without metabolic activation
[18] = 3-h exposure with S9-mix, 1.3 μg/mL
[19] = 3-h exposure with S9-mix, 2.5 μg/mL
[20] = 3-h exposure with S9-mix, 5.0 μg/mL
[21] = 20-h exposure without S9, 23 μg/mL
[22] = 20-h exposure without S9, 39 μg/mL
[23] = 20-h exposure without S9, 65 μg/mL
[24] = 20-h exposure without S9, 110 μg/mL

## CN(C)N=O [DMNA, dimethylnitrosamine]
[1]
  BMDL10: 27 μg/kg bw per day

## c1csc(CNc2cc[nH]n2)c1 [M179, N‐(thiophen‐2‐ylmethyl)‐1H‐pyrazol‐3‐amine]
[2]
  rate constant of nitrosation (kM179), estimated: 0.0017 × 10^−4 M^−2s^−1

## COS(C)(=O)=O [MMS, methyl methanesulfonate, reference compound]
[3]; positive control, 40 mg/kg bw per day on days 2 and 3, ref BioReliance (2014)
  frequency of MNPCEs, positive control: statistically significant increases

## O=P1(N(CCCl)CCCl)NCCCO1 (stereo not shown) [CP, Cyclophosphamide monohydrate, reference compound]
Bone marrow of CD-1 mice; positive control, 60 mg/kg bw per day
  frequency of MNPCEs, positive control: statistically significant increase

## Cc1ccc(OCC(=O)N(Cc2cccs2)c2ccn[nH]2)cc1 [FL‐no: 16.133, 2‐(4‐methylphenoxy)‐N‐(1H‐pyrazol‐3‐yl)‐N‐(thiophen‐2‐ylmethyl)acetamide]
[4]; aqueous citric buffer pH 2.8
  percentage remaining: 90.1%
[4]; aqueous citric buffer pH 4.0
  percentage remaining: 97.2%
[4]; phosphoric acid buffer pH 7.1
  percentage remaining: 83.5%
[5]
  skin sensitisation potential, KeratinoSens Assay: may exhibit a skin sensitisation potential
CD [Crl:CD(SD)] rats [6]
  Result: NOEL: NOEL: ≥ 100 mg/kg bw per day
CD [Crl:CD(SD)] rats [7]; Adult, 90-day NOAEL 100 mg/kg bw per day vs chronic APET 3.8 μg/kg bw per day
  Margin of safety: 26,300
CD [Crl:CD(SD)] rats [7]; Child, 90-day NOAEL 100 mg/kg bw per day vs chronic APET 9.5 μg/kg bw per day
  Margin of safety: 10,500
CD [Crl:CD(SD)] rats [7]; children, 90-day NOAEL vs maximum acute dietary exposure about 0.08 mg/kg bw
  MoE, acute exposure: more than 1,000
[8]; 95% ethanol
  Solubility in ethanol: > 308 mM
[8]; pH = 7
  Solubility in water: 0.12 mM (≈ 0.0393 mg/mL)
[8]
  Solubility in triacetine: 40.47 mM (≈ 13.3 mg/mL)
CYP2C19 [9]
  CYP2C19 inhibition: significant inhibition
[10]; [18]
  relative cell growth (RCG): 109%
  relative mitotic index (RMI): 61%
[10]; [19]
  relative cell growth (RCG): 100%
  relative mitotic index (RMI): 55%
[10]; [20]
  relative cell growth (RCG): 121%
  relative mitotic index (RMI): 45%
[10]; 3-h exposure with S9-mix, 10 μg/mL
  relative cell growth (RCG): 130%
[10]; 3-h exposure with S9-mix, 20 μg/mL
  relative cell growth (RCG): 97%
[10]; 3-h exposure with S9-mix, 40 μg/mL
  relative cell growth (RCG): 84%
[10]; 3-h exposure with S9-mix, 80 μg/mL
  relative cell growth (RCG): 60%
[10]; 3-h exposure with S9-mix, 160 μg/mL
  relative cell growth (RCG): 11%
[10]; 35 μg/mL
  relative cell growth (RCG) (test vs. solvent control): 108%
  relative mitotic index (RMI) (test vs. solvent control): 102%
[10]; 58 μg/mL
  relative cell growth (RCG) (test vs. solvent control): 93%
  relative mitotic index (RMI) (test vs. solvent control): 88%
[10]; 97 μg/mL
  relative cell growth (RCG) (test vs. solvent control): 98%
  relative mitotic index (RMI) (test vs. solvent control): 110%
[10]; 160 μg/mL
  relative cell growth (RCG) (test vs. solvent control): 60%
  relative mitotic index (RMI) (test vs. solvent control): 48%
[10]; 270 μg/mL
  relative cell growth (RCG) (test vs. solvent control): 18%
[10]; [21]
  relative cell growth (RCG): 100%
  relative mitotic index (RMI): 106%
[10]; [22]
  relative cell growth (RCG): 97%
  relative mitotic index (RMI): 82%
[10]; [23]
  relative cell growth (RCG): 60%
  relative mitotic index (RMI): 57%
[10]; [24]
  relative cell growth (RCG): 56%
  relative mitotic index (RMI): 0%
[10]; 20-h exposure without S9, 180 μg/mL
  relative cell growth (RCG): 19%
Balb/c 3T3 cells
  phototoxic potential (Panel conclusion): does not anticipate that [FL‐no: 16.133] has a phototoxic potential
CD [Crl:CD(SD)] rats [11]
  Result: NOEL: NOEL: ≥ 100 mg/kg bw per day
hERG ion channel
  inhibition of hERG ion channel current: < 10%
[12]
  responses in lead profiling receptor screen: No significant responses
humans
  skin sensitisation, HRIPT result: negative result
[13]
  skin sensitisation potential, DPRA: may exhibit a skin sensitisation potential
Bone marrow of CD-1 mice; CD-1 mice, 1,000-2,000 mg/kg bw per day
  ratio PCEs/TE (bone marrow toxicity) vs vehicle control: No decrease
Bone marrow of CD-1 mice; CD-1 mice, gavage, 1,000, 1,500 and 2,000 mg/kg bw per day, three consecutive days
  Micronucleus assay result (incidence of MNPCEs): No statistically significant increases; also recorded: Negative
Bone marrow of CD-1 mice; CD-1 mice, gavage, up to 2,000 mg/kg bw per day
  clinical signs of toxicity: No clinical signs of toxicity
CYP2C19 [14]
  time-dependent inhibition of CYP2C19: No evidence of time‐dependent CYP inhibition
[15]
  Dry powder stability: stable

## O=S(=O)(O)O.c1csc(CNc2cc[nH]n2)c1.c1csc(CNc2cc[nH]n2)c1 [S2312, hemisulfate salt of N‐(thiophen‐2‐ylmethyl)‐1H‐pyrazol‐3‐amine]
[3]; mice, 125-1,000 mg/kg bw per day, gavage, ref BioReliance (2014)
  clinical signs observed: piloerection (at all dose levels), lethargy (at 500 and 1,000 mg/kg bw per day), prostration, irregular breathing and crusty eyes (at 1,000 mg/kg bw per day in female mice)
[3]; mice, any dose level up to 1,000 mg/kg bw per day, ref BioReliance (2014)
  mortality: No mortality
[3]; female mice
  maximum tolerated dose (MTD): 1,000 mg/kg bw per day
[3]; male mice
  maximum tolerated dose (MTD): 500 mg/kg bw per day

## Cl.c1csc(CNc2cc[nH]n2)c1 [S1140, N‐(Thiophen‐2‐ylmethyl)‐1H‐pyrazol‐3‐amine, hydrochloride salt]
[16]; hydrochloride salt (M179)
  Chromosome aberration result (structural aberrations): Positive ^e
[16]
  Chromosome aberration result (structural aberrations): induced chromosomal aberrations
[16]; 4 + 16 h treatment in the presence of S9-mix, 100-1,840 μg/mL
  structural chromosomal aberrations: No statistically significant or concentration‐related increases in structural chromosomal aberrations
[16]; any of the treatment conditions
  polyploidy: No statistically significant or concentration‐related increases in polyploidy
[17]
  Bacterial reverse mutation result: did not show mutagenicity
[17]; hydrochloride salt (M179)
  Bacterial reverse mutation result: Negative ^a
[17]; two studies
  precipitate / background lawn toxicity: Neither precipitate nor background lawn toxicity was observed in the two studies performed
